Assay results reported in ChEMBL document CHEMBL1629579, “Correlating echinocandin MIC and kinetic inhibition of fks1 mutant glucan synthases for Candida albicans: implications for interpretive breakpoints” (Antimicrob Agents Chemother, 2009).
≈ marks a conversion by molar mass, not a printed value. Numbered stars: 1 amine (or outer) side, 2 acyl side, 3 side chain; on linkers, the order of the positions; unused ones are H or OH. Bridge positions count the residues as written; N and C are the ends. Square brackets hold non-standard residues; d marks the D form. Peptide text beside a SMILES is read from it. * marks the point of attachment. hTyr(3S-OH,4S-OH,3'-OSO3H) = N[C@H](C(=O)O)[C@H](O)[C@@H](O)c1ccc(O)c(OS(=O)(=O)O)c1; Orn(4R-OH,5R-OH) = O=C([C@H](C[C@@H](O)[C@@H](O)N[*:3])N[*:1])[*:2]; Pro(3S-OH,4S-Me) = C[C@H]1CN[C@H](C(=O)O)[C@H]1O; X1 = CCCCCOc1ccc(-c2cc(-c3ccc(C(=O)*)cc3)no2)cc1; Gln(3R-OH) = NC(=O)C[C@@H](O)[C@H](N)C(=O)O; Hyp = O=C(O)[C@@H]1C[C@@H](O)CN1

Tests used:
[1] = tested on: Candida albicans; assay: Antimicrobial activity against Candida albicans A15-10 harboring FKS1 T1933C mutant gene and FKS1 hotspot1 S645P mutant gene by M27-A3 method; type: functional
Method in brief: (§1)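 Broth microdilution per CLSI M27-A3 in RPMI 1640, done in triplicate on three separate days. Each strain was tested with and without 50% human serum. C. krusei ATCC 6258 and C. parapsilosis ATCC 22019 served as QC strains. Arithmetic means are reported, and geometric means were used for comparison.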

[2] = tested on: Candida albicans; assay: Antimicrobial activity against Candida albicans 36082 by M27-A3 method in presence of 50% human serum; type: functional; method in brief: as §1
[3] = tested on: Candida albicans; assay: Antimicrobial activity against Candida albicans 119 harboring FKS1 T1921C mutant gene and FKS1 hotspot1 F641L mutant gene by M27-A3 method; type: functional; method in brief: as §1
[4] = tested on: Candida albicans; assay: Antimicrobial activity against Candida albicans 149 harboring FKS1 G1942T mutant gene and FKS1 hotspot1 D648Y mutant gene by M27-A3 method; type: functional; method in brief: as §1
[5] = tested on: Candida albicans SC5314; assay: Activity at Candida albicans SC5314 1,3-beta-D-glucan synthase subunit FKS1p
Method in brief: (§2)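 Glucan synthase from cells grown at 37°C with vigorous shaking to early stationary phase in YPD. Membrane enzyme enriched by product entrapment. Serial echinocandin dilutions; ANF controls held 1% DMSO. Reaction started by adding enzyme, run 60 min at 25°C in a filtration polymerization assay, stopped on ice. IC50 from a variable-slope sigmoidal fit; means of three repetitions on separate days.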

[6] = tested on: Candida albicans; assay: Activity at Candida albicans 194 1,3-beta-D-glucan synthase subunit FKS1p C1934T/G4082R mutant
Method in brief: (§3)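 Product-entrapped 1,3-β-D-glucan synthase from cells grown in YPD at 37°C to early stationary phase. Wells held 50 mM HEPES pH 7.5, 10% glycerol, 1.5 mg/ml BSA, 25 mM KF, 1 mM EDTA, 25 μM GTP-γ-S, 1 μg enzyme and [3H]UDPG (0.015–2 mM). Reactions ran 60 min at 25°C. Vmax and Km came from Lineweaver-Burke plots, in triplicate.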

[7] = tested on: Candida albicans; assay: Antimicrobial activity against Candida albicans A15 harboring FKS1 T1933Y mutant gene and FKS1 hotspot1 S645S/P mutant gene by M27-A3 method; type: functional; method in brief: as §1
[8] = tested on: Candida albicans; assay: Antimicrobial activity against Candida albicans 2762 harboring FKS1 T1922C mutant gene and FKS1 hotspot1 F641S mutant gene by M27-A3 method in presence of 50% human serum; type: functional; method in brief: as §1
[9] = tested on: Candida albicans; assay: Antimicrobial activity against Candida albicans 177 harboring FKS1 T1922C mutant gene and FKS1 hotspot1 F641S mutant gene by M27-A3 method; type: functional; method in brief: as §1
[10] = tested on: Candida albicans; assay: Activity at Candida albicans 177 1,3-beta-D-glucan synthase subunit FKS1p T1922C mutant; method in brief: as §3
[11] = tested on: Candida albicans; assay: Antimicrobial activity against Candida albicans 177 harboring FKS1 T1922C mutant gene and FKS1 hotspot1 F641S mutant gene by M27-A3 method in presence of 50% human serum; type: functional; method in brief: as §1
[12] = Inhibition of Candida albicans 2762 1,3-beta-D-glucan synthase subunit FKS1p T1922C mutant
Method in brief: (§4)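 Enzyme is product-entrapped 1,3-β-D-glucan synthase, enriched from membranes of each strain grown at 37°C with shaking in YPD broth to early stationary phase. Filtration polymerization assay uses [3H]UDPG, started by adding enzyme and run 60 min at 25°C. Echinocandins are added as serial dilutions, with 1% DMSO controls for anidulafungin. IC50 is from a variable-slope sigmoidal fit; values are triplicate arithmetic means.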

[13] = tested on: Candida albicans; assay: Activity at Candida albicans 3795 1,3-beta-D-glucan synthase subunit FKS1p; method in brief: as §2
[14] = Inhibition of Candida albicans A15 1,3-beta-D-glucan synthase subunit FKS1p T1933Y mutant; method in brief: as §4
[15] = tested on: Candida albicans; assay: Antimicrobial activity against Candida albicans 205 harboring FKS1 T1933C mutant gene and FKS1 hotspot1 S645P mutant gene by M27-A3 method in presence of 50% human serum; type: functional; method in brief: as §1
[16] = Inhibition of Candida albicans 205 1,3-beta-D-glucan synthase subunit FKS1p T1933C mutant; method in brief: as §4
[17] = tested on: Candida albicans; assay: Antimicrobial activity against Candida albicans 5415 harboring FKS1 T1933C mutant gene and FKS1 hotspot1 S645P mutant gene by M27-A3 method; type: functional; method in brief: as §1
[18] = Inhibition of Candida albicans 5415 1,3-beta-D-glucan synthase subunit FKS1p T1933C mutant; method in brief: as §4
[19] = Inhibition of Candida albicans 90 1,3-beta-D-glucan synthase subunit FKS1p G4082R mutant; method in brief: as §4
[20] = tested on: Candida albicans; assay: Antimicrobial activity against Candida albicans A15-10 harboring FKS1 T1933C mutant gene and FKS1 hotspot1 S645P mutant by M27-A3 method in presence of 50% human serum; type: functional; method in brief: as §1
[21] = tested on: Candida albicans; assay: Antimicrobial activity against Candida albicans 122 harboring FKS1 C1946A mutant gene and FKS1 hotspot1 P649H mutant gene by M27-A3 method in presence of 50% human serum; type: functional; method in brief: as §1
[22] = tested on: Candida albicans; assay: Antimicrobial activity against Candida albicans 85 harboring FKS1 C1934T mutant gene and FKS1 hotspot1 S645F mutant gene by M27-A3 method; type: functional; method in brief: as §1
[23] = tested on: Candida albicans; assay: Antimicrobial activity against Candida albicans 122 harboring FKS1 C1946A mutant gene and FKS1 hotspot1 P649H mutant gene by M27-A3 method; type: functional; method in brief: as §1
[24] = Inhibition of Candida albicans 119 1,3-beta-D-glucan synthase subunit FKS1p T1921C mutant
Method in brief: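 Product-entrapped glucan synthase from YPD-grown cells (37°C, early stationary phase) in a filtration polymerization assay with [3H]UDPG. Echinocandin serial dilutions were added, with 1% DMSO in controls for anidulafungin. Reactions were started with enzyme, run 60 min at 25°C and stopped on ice. IC50 came from a variable-slope sigmoidal fit, in triplicate.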

[25] = tested on: Candida albicans; assay: Antimicrobial activity against Candida albicans 3107 by M27-A3 method; type: functional; method in brief: as §1
[26] = Inhibition of Candida albicans 3795 1,3-beta-D-glucan synthase subunit FKS1p; method in brief: as §4
[27] = tested on: Candida albicans; assay: Antimicrobial activity against Candida albicans 2762 harboring FKS1 T1922C mutant gene and FKS1 hotspot1 F641S mutant gene by M27-A3 method; type: functional; method in brief: as §1
[28] = tested on: Candida albicans; assay: Antimicrobial activity against Candida albicans 1002 by M27-A3 method; type: functional
Method in brief: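 Broth microdilution per CLSI M27-A3 in RPMI 1640, with and without 50% human serum, in triplicate. C. krusei ATCC 6258 and C. parapsilosis ATCC 22019 served as quality-control strains. MIC reported as arithmetic mean of three repetitions on separate days.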

[29] = tested on: Candida albicans; assay: Antimicrobial activity against Candida albicans 3795 by M27-A3 method in presence of 50% human serum; type: functional; method in brief: as §1
[30] = tested on: Candida albicans; assay: Activity at Candida albicans 89 1,3-beta-D-glucan synthase subunit FKS1p C1934A mutant; method in brief: as §3
[31] = Inhibition of Candida albicans SC5314 1,3-beta-D-glucan synthase subunit FKS1p; method in brief: as §4

## CC[C@H](C)C[C@H](C)CCCCCCCCC(=O)N[C@H]1C[C@@H](O)[C@@H](NCCN)NC(=O)[C@@H]2[C@@H](O)CCN2C(=O)[C@H]([C@H](O)CCN)NC(=O)[C@H]([C@H](O)[C@@H](O)c2ccc(O)cc2)NC(=O)[C@@H]2C[C@@H](O)CN2C(=O)[C@H]([C@@H](C)O)NC1=O [CASPOFUNGIN]
[1]
  MIC: 8 µg/mL (≈ 7.32 µM)
[2]
  MIC: 0.25 µg/mL
[3]
  MIC: 2 µg/mL (≈ 1.83 µM)
[4]
  MIC: 2.67 µg/mL (≈ 2.44 µM)
[5]
  Km: 125 µM
  Vmax: 6.72 nmol/min
[6]
  Km: 61 µM
  Vmax: 5.81 nmol/min
[7]
  MIC: 4 µg/mL (≈ 3.66 µM)
[8]
  MIC: 8 µg/mL
[9]
  MIC: 4 µg/mL (≈ 3.66 µM)
[10]
  Km: 50 µM
  Vmax: 4.4 nmol/min
[11]
  MIC: 16 µg/mL
[12]
  IC50: 910 ng/mL (≈ 0.832 µM)
  Ki: 498.93 ng/mL (≈ 0.456 µM)
[13]
  Km: 88 µM
  Vmax: 6.63 nmol/min
[14]
  IC50: 218.1 ng/mL (≈ 0.199 µM)
[15]
  MIC: 8 µg/mL
[16]
  IC50: 245.4 ng/mL (≈ 0.224 µM)
  Ki: 1480 ng/mL (≈ 1.35 µM)
[17]
  MIC: 8 µg/mL (≈ 7.32 µM)
[18]
  IC50: 698.1 ng/mL (≈ 0.639 µM)
  Ki: 2122.49 ng/mL (≈ 1.94 µM)
[19]
  IC50: 20.43 ng/mL (≈ 0.0187 µM)
  Ki: 148.15 ng/mL (≈ 0.136 µM)
[20]
  MIC: 16 µg/mL
[21]
  MIC: 4 µg/mL
[22]
  MIC: 4 µg/mL (≈ 3.66 µM)
[23]
  MIC: 4 µg/mL (≈ 3.66 µM)
[24]
  IC50: 10.03 ng/mL (≈ 0.00917 µM)
  Ki: 4.92 ng/mL (≈ 0.0045 µM)
[25]
  MIC: 0.25 µg/mL (≈ 0.229 µM)
[26]
  IC50: 1.44 ng/mL (≈ 0.00132 µM)
  Ki: 4.67 ng/mL (≈ 0.00427 µM)
[27]
  MIC: 3.33 µg/mL (≈ 3.05 µM)
[28]
  MIC: 0.33 µg/mL (≈ 0.302 µM)
[29]
  MIC: 0.5 µg/mL
[30]
  Km: 61 µM
  Vmax: 2.51 nmol/min
[31]
  Ki: 2.97 ng/mL (≈ 0.00272 µM)

## CCCCCOc1ccc(-c2cc(-c3ccc(C(=O)N[C@H]4C[C@@H](O)[C@@H](O)NC(=O)[C@@H]5[C@@H](O)[C@@H](C)CN5C(=O)[C@H]([C@H](O)CC(N)=O)NC(=O)[C@H]([C@H](O)[C@@H](O)c5ccc(O)c(OS(=O)(=O)O)c5)NC(=O)[C@@H]5C[C@@H](O)CN5C(=O)[C@H]([C@@H](C)O)NC4=O)cc3)no2)cc1 [MICAFUNGIN] (X1-[Orn(4R-OH,5R-OH)]T[Hyp][hTyr(3S-OH,4S-OH,3'-OSO3H)][Gln(3R-OH)][Pro(3S-OH,4S-Me)]; lactam 1-C)
[1]
  MIC: 4 µg/mL (≈ 3.15 µM)
[2]
  MIC: 1 µg/mL
[3]
  MIC: 0.33 µg/mL (≈ 0.26 µM)
[4]
  MIC: 0.83 µg/mL (≈ 0.653 µM)
[5]
  Km: 125 µM
  Vmax: 6.72 nmol/min
[6]
  Km: 61 µM
  Vmax: 5.81 nmol/min
[7]
  MIC: 0.5 µg/mL (≈ 0.394 µM)
[8]
  MIC: 16 µg/mL
[9]
  MIC: 1 µg/mL (≈ 0.787 µM)
[10]
  Km: 50 µM
  Vmax: 4.4 nmol/min
[11]
  MIC: 16 µg/mL
[12]
  IC50: 1693 ng/mL (≈ 1.33 µM)
  Ki: 1447.88 ng/mL (≈ 1.14 µM)
[13]
  Km: 88 µM
  Vmax: 6.63 nmol/min
[14]
  IC50: 177.3 ng/mL (≈ 0.14 µM)
[15]
  MIC: 8 µg/mL
[16]
  IC50: 1085 ng/mL (≈ 0.854 µM)
  Ki: 2673.63 ng/mL (≈ 2.1 µM)
[17]
  MIC: 4 µg/mL (≈ 3.15 µM)
[18]
  IC50: 1254 ng/mL (≈ 0.987 µM)
  Ki: 2753.01 ng/mL (≈ 2.17 µM)
[19]
  IC50: 77.39 ng/mL (≈ 0.0609 µM)
  Ki: 264.73 ng/mL (≈ 0.208 µM)
[20]
  MIC: 8 µg/mL
[21]
  MIC: 4 µg/mL
[22]
  MIC: 2.67 µg/mL (≈ 2.1 µM)
[23]
  MIC: 0.83 µg/mL (≈ 0.653 µM)
[24]
  IC50: 183.6 ng/mL (≈ 0.145 µM)
  Ki: 155.9 ng/mL (≈ 0.123 µM)
[25]
  MIC: 0.03 µg/mL (≈ 0.0236 µM)
[26]
  IC50: 38.89 ng/mL (≈ 0.0306 µM)
  Ki: 58.64 ng/mL (≈ 0.0462 µM)
[27]
  MIC: 1 µg/mL (≈ 0.787 µM)
[28]
  MIC: 0.04 µg/mL (≈ 0.0315 µM)
[29]
  MIC: 0.5 µg/mL
[30]
  Km: 61 µM
  Vmax: 2.51 nmol/min
[31]
  IC50: 58.2 ng/mL (≈ 0.0458 µM)
  Ki: 27.47 ng/mL (≈ 0.0216 µM)
